Published values collected from several papers.
CA9: Carbonic anhydrase 9 (CA9, Homo sapiens, UniProt Q16790)
PKN1: Serine/threonine-protein kinase N1 (PKN1, Homo sapiens, UniProt Q16512)
MAOB: Amine oxidase [flavin-containing] B (MAOB, Homo sapiens, UniProt P27338)
HRH1: Histamine H1 receptor (HRH1, Homo sapiens, UniProt P35367)
PADI4: Protein-arginine deiminase type-4 (PADI4, Homo sapiens, UniProt Q9UM07)

CCOC(=O)C1CSc2[nH]c(=O)sc2C1c1cn(-c2ccccc2)nc1-c1ccc(Br)cc1 (stereo not drawn)  inhibition (CA9; enzyme activity, inhibitor; 10 µM): 80.5%
COc1cc(N2CCOCC2)ccc1NC(=O)c1csc(-c2cccnc2)n1  activity vs control (PKN1; enzyme activity, inhibitor; 1 µM): 87%
NNCCc1ccc(NC(=O)CCCc2ccccc2)cc1  KI (inactivation) (MAOB; enzyme activity, inhibitor): 6.5 µM
O=C(Nc1ccccc1)c1cc([N+](=O)[O-])ccc1O  inhibition (MAOB; enzyme activity, inhibitor; 1 µM, 20 min): 2%
CCOC(=O)C1CSc2[nH]c(=O)sc2C1c1cn(-c2ccccc2)nc1-c1ccccc1 (stereo not drawn)  inhibition (CA9; enzyme activity, inhibitor; 0.1 µM): 29%
O=C(Nc1ccc(OC(F)(F)F)cc1)c1ccccc1  inhibition (MAOB; enzyme activity, inhibitor; 1 µM, 20 min): 29%
CN1CCC(=C2c3ccccc3CCc3ccccc32)CC1  koff (HRH1; binding): 8.33e-05 s⁻¹
O=C(Nc1ccccc1)c1cc(Cl)ccc1O  inhibition (MAOB; enzyme activity, inhibitor; 1 µM, 20 min): 44%
N#C/C(=C\c1ccc(O)c(O)c1)C(=O)Nc1ccccc1  activity vs control (PKN1; enzyme activity, inhibitor; 1 µM): 78%
O=C(Nc1ccc(Br)cc1)c1cc2ccccc2cc1O  inhibition (MAOB; enzyme activity, inhibitor; 1 µM, 20 min): 72%
N=C(CF)NCCC[C@H](NC(=O)c1ccccc1)c1nn[nH]n1  kinact/KI (PADI4; enzyme activity, inhibitor): 67.5 M⁻¹ s⁻¹
O=C(Nc1ccc([N+](=O)[O-])cc1[N+](=O)[O-])c1cc2ccccc2o1  inhibition (MAOB; enzyme activity, inhibitor; 1 µM, 20 min): 80%
O=C(O)c1ccc(-c2c[nH]c3ncc(-c4ccccc4)cc23)cc1C1CCCC1  activity vs control (PKN1; enzyme activity, inhibitor; 1 µM): 24%
Nc1ncnc2c1ncn2[C@@H]1O[C@H](COP(=O)(O)OP(=O)(O)O)[C@@H](O)[C@H]1O  ΔTm (Katanin p60 ATPase-containing subunit A1 (Homo sapiens, UniProt O75449, D210C); thermal stability, DSF; 1 mM): 4.5 to 4.8 °C
CN1CCN(C2c3ccccc3C=Cc3ccccc32)CC1  kon (HRH1; binding): 117000 M⁻¹ s⁻¹
COc1cc2ncnc(Nc3cccc(Cl)c3)c2cc1OC.CS(=O)(=O)O  activity vs control (PKN1; enzyme activity, inhibitor; 1 µM): 99%
Cc1cc(N)ccc1NC(=O)c1ccccc1  inhibition (MAOB; enzyme activity, inhibitor; 1 µM, 20 min): -2%
Cc1cc(F)ccc1-c1nc(NCCN=C(N)NC#N)nc2c1ccc(=O)n2-c1c(F)cccc1F  activity vs control (PKN1; enzyme activity, inhibitor; 1 µM): 90%
CC(C)(C)n1nnc([C@H](CCCNC(=N)CF)NC(=O)c2ccccc2)n1  kinact/KI (PADI4; enzyme activity, inhibitor): 4.33 M⁻¹ s⁻¹
CO[C@H]1C[C@@H]2CC[C@@H](C)[C@@](O)(O2)C(=O)C(=O)N2CCCC[C@H]2C(=O)O[C@H]([C@H](C)C[C@@H]2CC[C@@H](OP(C)(C)=O)[C@H](OC)C2)CC(=O)[C@H](C)/C=C(\C)[C@@H](O)[C@@H](OC)C(=O)[C@H](C)C[C@H](C)/C=C/C=C/C=C/1C  activity vs control (PKN1; enzyme activity, inhibitor; 1 µM): 104%
CCOC(=O)C1CSc2[nH]c(=O)sc2C1c1cn(-c2ccccc2)nc1-c1ccc(Cl)cc1 (stereo not drawn)  inhibition (CA9; enzyme activity, inhibitor; 1 µM): 70.1%
O=C(Nc1ccc([N+](=O)[O-])cc1Cl)c1cc2ccccc2cc1O  inhibition (MAOB; enzyme activity, inhibitor; 1 µM, 20 min): 48%
C=CC(=O)Nc1cc2c(Nc3ccc(F)c(Cl)c3)ncnc2cc1OCCCN1CCOCC1  activity vs control (PKN1; enzyme activity, inhibitor; 1 µM): 63%
COc1cc2c(CCNC(C)=O)c[nH]c2cc1O  Km (Sulfotransferase 1A1 (SULT1A1, Homo sapiens, UniProt P50225); enzyme activity, substrate; pH 7): 8.2 µM
